ChEMBL document CHEMBL1125311, “Inhibition of human leukocyte elastase. 4. Selection of a substituted cephalosporin (L-658,758) as a topical aerosol” (J Med Chem, 1992)
Each block holds one compound with its values, some of them ahead of it.

Legend:
[1] = Half-life value of the compound.; format: ADME
Method in brief: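 Chemical stability: compound dissolved at 1 mg/mL in 0.5 M MOPS, pH 8.0, held at 25 °C in capped vial; aliquots quenched in 2% aqueous TFA and analysed by reverse-phase HPLC over one to two half-lives. Peak areas fit to first-order decay F(t)=A/2^(t/t1/2) to give t1/2.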

[2] = target: T1, Neutrophil elastase (Homo sapiens, UniProt P08246); experiment: Inhibitory activity against HLE at 10 min (48 mM conc)
T1 sequence (P08246 whole entry): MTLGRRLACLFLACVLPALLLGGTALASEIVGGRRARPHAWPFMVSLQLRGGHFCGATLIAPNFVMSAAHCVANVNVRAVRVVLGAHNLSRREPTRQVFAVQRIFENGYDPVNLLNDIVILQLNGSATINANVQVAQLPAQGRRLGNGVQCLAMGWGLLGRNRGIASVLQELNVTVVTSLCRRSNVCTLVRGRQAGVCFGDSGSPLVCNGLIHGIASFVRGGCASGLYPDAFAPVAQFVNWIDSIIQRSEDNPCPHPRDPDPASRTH

[3] = Inhibition of elastin solubilization; format: functional
[4] = test system: Cricetinae gen. sp.; experiment: Inhibition of lung hemorrhage at 200 ug/animal; format: functional, Cricetulus griseus
Method in brief: (§1)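 Hamster duration protocol: 200 μg/animal given intratracheally 60, 120, 180 or 240 min before IT HLE instillation; hemorrhage scored after 3 h as hemoglobin (414 nm) in saline lung lavage, relative to vehicle-treated animals; three animals per point. T50 taken as time at which 50% inhibition is still obtained.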

[5] = test system: Cricetinae gen. sp.; experiment: Inhibitory activity against Human Leukocyte Elastase by Lung Hemorrhage assay (Effective dose at 15 microg); format: functional, Cricetulus griseus
[6] = test system: Cricetinae gen. sp.; experiment: Compound was evaluated in vivo for inhibition of HLE-induced hemorrhage in hamster lung at 200 microg 1 hr after administration prior to HLE; format: functional, Cricetulus griseus; method in brief: as §1
[7] = test system: Cricetinae gen. sp.; experiment: Compound was evaluated in vivo for inhibition of HLE-induced hemorrhage in hamster lung at 200 microg 2 hr after administration prior to HLE; format: functional, Cricetulus griseus; method in brief: as §1
[8] = test system: Cricetinae gen. sp.; experiment: Compound was evaluated in vivo for inhibition of HLE-induced hemorrhage in hamster lung at 200 microg 3h after administration prior to HLE; format: functional, Cricetulus griseus; method in brief: as §1
[9] = test system: Cricetinae gen. sp.; experiment: Compound was evaluated in vivo for inhibition of HLE-induced hemorrhage in hamster lung at 200 microg 4 hr after administration prior to HLE; format: functional, Cricetulus griseus; method in brief: as §1
[10] = test system: Cricetinae gen. sp.; experiment: Compound was evaluated in vivo for inhibition of HLE-induced hemorrhage in hamster lung at 10 microg 30 min after administration prior to HLE; format: functional, Cricetulus griseus
Method in brief: (§2)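 Hamster, intratracheal dosing of compound (per animal) 30 min before IT instillation of 50 μg HLE (50 units in Experimental); hemorrhage read 3 h later: lungs lavaged with saline, hemoglobin in lavage measured at 414 nm. Percent inhibition from drug-treated vs vehicle-treated hemorrhage; three animals per dose and time. Titration at 100, 30, 10, 3 μg/animal gives ED50.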

[11] = test system: Cricetinae gen. sp.; experiment: Compound was evaluated in vivo for inhibition of HLE-induced hemorrhage in hamster lung at 30 microg 30 min after administration prior to HLE; format: functional, Cricetulus griseus; method in brief: as §2
[12] = test system: Cricetinae gen. sp.; experiment: Compound was evaluated in vivo for inhibition of HLE-induced hemorrhage in hamster lung at 100 microg 30 min after administration prior to HLE; format: functional, Cricetulus griseus; method in brief: as §2
[13] = test system: Cricetinae gen. sp.; experiment: Inhibitory activity against Human Leukocyte Elastase by Lung Hemorrhage assay; format: functional, Cricetulus griseus
[14] = species: Homo sapiens; experiment: Inhibitory activity against Clotting cascade at 10 min (240 nM conc); format: functional
Method in brief: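 Whole clotting cascade tested with compound at 240 nM; percent inhibition at 10 min.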

[15] = species: Homo sapiens; experiment: Inhibitory activity against Complement cascade at 10 min (120 mM conc); format: functional
[16] = target: Pepsin A (Homo sapiens) (UniProt P0DJD9); experiment: Inhibitory activity against Pepsin at 48 mM for 10 min
Method in brief: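 Pepsin activity was tracked at 310 nm as hydrolysis of 1 mM Phe-Gly-His-p-NO2-Phe-Phe-Ala-OMe in 0.04 M formate buffer at pH 4.0. Percent inhibition was read at 10 min.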

[17] = target: Plasminogen (Homo sapiens) (UniProt P00747); experiment: Inhibitory activity against Plasmin at 10 min (48 mM conc) using 0.2 mM Tosyl-Gly-Pro-Arg-p-nitroanilide as substrate
Method in brief: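 Human plasmin run under the same conditions as the HLE assay, with 0.2 mM Tosyl-Gly-Pro-Arg-p-nitroanilide as substrate. Inhibitor at 48 mM (so in the source). Percent inhibition read at 10 min.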

[18] = target: T2, Papain (Carica papaya) (UniProt P00784); experiment: Inhibitory activity against Papain at 10 min (48 mM conc)
T2 sequence (whole entry): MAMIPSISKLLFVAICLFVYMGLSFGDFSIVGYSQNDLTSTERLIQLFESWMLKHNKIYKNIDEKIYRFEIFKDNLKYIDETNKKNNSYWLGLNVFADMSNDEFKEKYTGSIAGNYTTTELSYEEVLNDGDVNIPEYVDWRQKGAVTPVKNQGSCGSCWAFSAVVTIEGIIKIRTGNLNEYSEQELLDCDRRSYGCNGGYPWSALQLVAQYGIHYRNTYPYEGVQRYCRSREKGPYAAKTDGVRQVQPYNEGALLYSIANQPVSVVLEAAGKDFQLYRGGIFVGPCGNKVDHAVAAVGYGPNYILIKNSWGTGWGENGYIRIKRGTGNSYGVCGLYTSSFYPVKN
Method in brief: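 Papain activity was read at 410 nm as p-nitroanilide release from benzoyl-Arg-p-nitroanilide, in pH 7.5 TES with 0.001 M EDTA, 0.005 M Cys and 10% DMSO. Percent inhibition was taken at 10 min.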

[19] = target: T3, Thermolysin (Bacillus thermoproteolyticus) (UniProt P00800); experiment: Inhibitory activity against Thermolysin at 10 min (48 mM conc)
T3 sequence (whole entry): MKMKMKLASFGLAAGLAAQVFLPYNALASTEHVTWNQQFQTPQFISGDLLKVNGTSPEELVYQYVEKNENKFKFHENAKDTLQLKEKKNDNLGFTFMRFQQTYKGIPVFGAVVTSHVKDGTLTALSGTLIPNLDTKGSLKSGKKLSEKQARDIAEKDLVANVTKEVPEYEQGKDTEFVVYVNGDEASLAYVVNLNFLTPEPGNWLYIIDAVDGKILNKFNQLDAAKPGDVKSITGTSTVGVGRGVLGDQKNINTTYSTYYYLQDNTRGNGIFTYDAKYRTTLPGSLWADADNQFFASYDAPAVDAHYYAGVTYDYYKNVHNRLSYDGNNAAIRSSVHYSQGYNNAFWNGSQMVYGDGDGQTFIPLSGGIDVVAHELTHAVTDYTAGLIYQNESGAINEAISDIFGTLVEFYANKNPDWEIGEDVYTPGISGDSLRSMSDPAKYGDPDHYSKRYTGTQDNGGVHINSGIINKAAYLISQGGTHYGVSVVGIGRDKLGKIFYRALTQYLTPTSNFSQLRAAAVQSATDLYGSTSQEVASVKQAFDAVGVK
Method in brief: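 Thermolysin cleaved 0.2 mM Suc-Ala-Ala-Phe-AMC in pH 7.5 TES with excess leucine aminopeptidase. Released 7-amino-4-methylcoumarin was read by fluorescence (ex 383, em 455). Percent inhibition was taken at 10 min.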

[20] = Partion ratio of the compound; format: ADME
[21] = species: Rattus norvegicus; experiment: Inhibition of lung hemorrhage caused by elastase in an acute reverse passive Arthus reaction in rat at 250 ug/animal (ED50=55 ug); format: functional
[22] = target: Prothrombin (Homo sapiens) (UniProt P00734); experiment: Inhibitory activity against Thrombin at 10 min (48 mM conc)
Method in brief: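 Human thrombin was assayed colorimetrically with 0.2 mM Tosyl-Gly-Pro-Arg-p-nitroanilide as substrate. Percent inhibition was read at 10 min.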

[23] = target: T4, Neutrophil elastase (Homo sapiens) (UniProt P08246)
T4 sequence (whole entry): T1 sequence (P08246 whole entry)

[24] = target: T5, Cathepsin G (Homo sapiens) (UniProt P08311); experiment: Inhibitory activity against Cathepsin G at 10 min (48 mM conc)using t-Boc-Tyr-ONp as substrate
T5 sequence (whole entry): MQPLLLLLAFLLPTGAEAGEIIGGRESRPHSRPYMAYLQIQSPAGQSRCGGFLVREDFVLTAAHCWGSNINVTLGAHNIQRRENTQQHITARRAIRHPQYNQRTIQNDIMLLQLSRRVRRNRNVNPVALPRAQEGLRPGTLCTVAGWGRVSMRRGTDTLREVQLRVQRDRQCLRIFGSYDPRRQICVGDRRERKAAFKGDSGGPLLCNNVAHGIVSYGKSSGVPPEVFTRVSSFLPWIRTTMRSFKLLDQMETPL

[25] = test system: Cricetinae gen. sp.; experiment: Compound was evaluated in vivo for inhibition of HLE-induced hemorrhage in hamster lung at 100 microg, 30 min after administration; format: functional, Cricetulus griseus; method in brief: as §2
[26] = test system: Cricetinae gen. sp.; experiment: Compound was evaluated in vivo for inhibition of HLE-induced hemorrhage in hamster lung at 100 microg, 90 min after administration; format: functional, Cricetulus griseus
[27] = test system: Cricetinae gen. sp.; experiment: Compound was evaluated in vivo for inhibition of HLE-induced hemorrhage in hamster lung at 10 microg 30 min after administration; format: functional, Cricetulus griseus; method in brief: as §2
[28] = test system: Cricetinae gen. sp.; experiment: Compound was evaluated in vivo for inhibition of HLE-induced hemorrhage in hamster lung at 100 microg 30 min after administration; format: functional, Cricetulus griseus; method in brief: as §2
[29] = test system: Cricetinae gen. sp.; experiment: Compound was evaluated in vivo for inhibition of HLE-induced hemorrhage in hamster lung at 200 microg after 180 min of administration; format: functional, Cricetulus griseus; method in brief: as §1

Sequence of Pepsin A (Homo sapiens) (P0DJD9 63-388 limits assumed): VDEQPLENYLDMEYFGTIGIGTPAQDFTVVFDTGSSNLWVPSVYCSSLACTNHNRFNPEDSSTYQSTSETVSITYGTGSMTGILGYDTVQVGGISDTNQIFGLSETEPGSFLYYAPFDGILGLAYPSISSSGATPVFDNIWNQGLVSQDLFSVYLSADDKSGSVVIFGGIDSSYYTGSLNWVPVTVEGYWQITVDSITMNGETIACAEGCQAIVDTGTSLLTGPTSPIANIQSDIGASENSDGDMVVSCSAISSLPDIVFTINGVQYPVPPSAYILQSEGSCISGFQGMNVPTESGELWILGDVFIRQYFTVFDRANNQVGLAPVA
Sequence of Plasminogen (Homo sapiens) (P00747 97-580 limits assumed): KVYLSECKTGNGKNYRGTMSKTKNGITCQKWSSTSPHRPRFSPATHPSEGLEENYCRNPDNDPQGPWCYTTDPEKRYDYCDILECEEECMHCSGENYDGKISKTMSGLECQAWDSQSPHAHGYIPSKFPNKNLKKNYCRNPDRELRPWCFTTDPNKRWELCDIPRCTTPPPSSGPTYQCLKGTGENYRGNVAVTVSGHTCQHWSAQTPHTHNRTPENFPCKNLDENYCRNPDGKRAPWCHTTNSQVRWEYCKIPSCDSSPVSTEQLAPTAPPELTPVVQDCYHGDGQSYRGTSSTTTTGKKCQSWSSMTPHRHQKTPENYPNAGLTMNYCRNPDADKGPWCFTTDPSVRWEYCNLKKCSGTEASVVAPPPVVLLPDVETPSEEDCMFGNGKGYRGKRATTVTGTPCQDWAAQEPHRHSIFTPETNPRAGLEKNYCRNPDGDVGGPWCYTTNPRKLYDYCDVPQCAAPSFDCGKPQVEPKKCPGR
Sequence of Plasminogen (Homo sapiens) (P00747 581-810 limits assumed): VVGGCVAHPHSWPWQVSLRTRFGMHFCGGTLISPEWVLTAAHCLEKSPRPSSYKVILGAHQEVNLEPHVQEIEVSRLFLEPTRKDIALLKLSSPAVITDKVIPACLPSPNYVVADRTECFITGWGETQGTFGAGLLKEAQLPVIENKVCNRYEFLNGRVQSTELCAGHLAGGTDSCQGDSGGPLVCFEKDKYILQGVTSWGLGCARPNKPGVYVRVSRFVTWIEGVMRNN

Compound: CO[C@H]1C(=O)N2C(C(=O)N3CCC[C@H]3C(=O)O)=C(COC(C)=O)CS(=O)(=O)[C@H]12
half-life [1]: 21 h
Ki [2]: 1700 nM
IC50 [3]: 500 nM
T50 [4]: 185 min
ED50 [5]: 30 µg
Inhibition [6]: 99%
Inhibition [7]: 97%
Inhibition [8]: 78%
Inhibition [9]: 32%
Inhibition [10]: 77%
Inhibition [11]: 86%
Inhibition [12]: 93%
Inhibition [13]: 70%
Inhibition [14]: -8%
Inhibition [15]: 6%
inhibition [16]: 0%
inhibition [17]: 14%
inhibition [18]: 0%
inhibition [19]: 0%
Partition ratio [20]: 2
Inhibition [21]: 87%
inhibition [22]: 0%
k obs / 1 [23]: 3800 M⁻¹ s⁻¹
inhibition [24]: 18%

k obs / 1 [23]: 63900 M⁻¹ s⁻¹
Compound: CO[C@H]1C(=O)N2C(C(=O)OC(C)(C)C)=C(COC(=O)N[C@@H](Cc3ccccc3)C(=O)O)CS(=O)(=O)[C@H]12
Inhibition [25]: 87%
Inhibition [26]: 10%

half-life [1]: 13 h
k obs / 1 [23]: 300 M⁻¹ s⁻¹
Compound: CO[C@H]1C(=O)N2C(C(=O)N(C)CC(=O)O)=C(COC(C)=O)CS(=O)(=O)[C@H]12
Inhibition [27]: 67%
Inhibition [28]: 90%
Inhibition [29]: 54%
